In general, inhibition refers to how much of the control response was suppressed. Usually GI50 stands for the concentration at which growth is held to half of that of the control. A word on the pIC50: it is the IC50 on a negative log10 scale, so that one unit is a factor of ten. Low readings indicate a large IC50, high ones a small IC50.

Test [1] relates to U-251. The test is described as follows: Inhibition of anchorage-independent colony formation in human U251 cells at 100 uM incubated for 14 days by crystal violet staining based soft agar colony formation assay. The format is functional. To be noted: U-251, 336 h, time 14 day. Summed up: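 Soft agar assay: 2.0×10^3 U251 cells in complete medium with 0.3% agar over a 0.6% bottom agar layer. Treated with compounds at 1-100 μM for 14 days, 37 °C, 5% CO2. Colonies stained with crystal violet for 24 h, whole wells photographed and colonies counted against DMSO control; n = 3.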

The subject of test [2] is U-251. Nature of the test: Antiproliferative activity against human U251 cells overexpressing ANO1 assessed as reduction in cell viability measured after 72 hrs by Celltiter-glo assay. The test is classed as functional. In short, it runs like this: (§1)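 5.0×10^3 cells/well seeded, overnight, then compounds added as 1:4 serial dilutions in DMSO; viability read after 72 h with CellTiter-Glo luminescence. GI50 from fitted dose-response curves; triplicate wells, SD from three independent experiments. DMEM for U251 and U138, MEM for U87MG, both with 10% FBS and pen/strep, 37 °C, 5% CO2.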

Test [3] has as its system U-251. Nature of the test: Inhibition of cell migration in human U251 cells at 5 uM incubated for 18 hrs by wound healing assay. The test is classed as functional, cell-based. Summed up:
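U251 monolayer, 2.0×10^5 cells/well, plated overnight, then scratched and washed with PBS. Incubated 18 h in complete medium with compound (1, 5 or 10 μM). Wound area imaged before and after incubation; migration ratio taken from migrated area. One-way ANOVA.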

The test system of a further test is U138-MG. Nature of the test: Antiproliferative activity against human U138 cells overexpressing ANO1 assessed as reduction in cell viability measured after 72 hrs by Celltiter-glo assay. The format is functional. In short, it runs like this: as §1
The next test deals with T1, Anoctamin-1 (Homo sapiens, UniProt Q5XXA6).
T1 sequence (Q5XXA6 whole entry): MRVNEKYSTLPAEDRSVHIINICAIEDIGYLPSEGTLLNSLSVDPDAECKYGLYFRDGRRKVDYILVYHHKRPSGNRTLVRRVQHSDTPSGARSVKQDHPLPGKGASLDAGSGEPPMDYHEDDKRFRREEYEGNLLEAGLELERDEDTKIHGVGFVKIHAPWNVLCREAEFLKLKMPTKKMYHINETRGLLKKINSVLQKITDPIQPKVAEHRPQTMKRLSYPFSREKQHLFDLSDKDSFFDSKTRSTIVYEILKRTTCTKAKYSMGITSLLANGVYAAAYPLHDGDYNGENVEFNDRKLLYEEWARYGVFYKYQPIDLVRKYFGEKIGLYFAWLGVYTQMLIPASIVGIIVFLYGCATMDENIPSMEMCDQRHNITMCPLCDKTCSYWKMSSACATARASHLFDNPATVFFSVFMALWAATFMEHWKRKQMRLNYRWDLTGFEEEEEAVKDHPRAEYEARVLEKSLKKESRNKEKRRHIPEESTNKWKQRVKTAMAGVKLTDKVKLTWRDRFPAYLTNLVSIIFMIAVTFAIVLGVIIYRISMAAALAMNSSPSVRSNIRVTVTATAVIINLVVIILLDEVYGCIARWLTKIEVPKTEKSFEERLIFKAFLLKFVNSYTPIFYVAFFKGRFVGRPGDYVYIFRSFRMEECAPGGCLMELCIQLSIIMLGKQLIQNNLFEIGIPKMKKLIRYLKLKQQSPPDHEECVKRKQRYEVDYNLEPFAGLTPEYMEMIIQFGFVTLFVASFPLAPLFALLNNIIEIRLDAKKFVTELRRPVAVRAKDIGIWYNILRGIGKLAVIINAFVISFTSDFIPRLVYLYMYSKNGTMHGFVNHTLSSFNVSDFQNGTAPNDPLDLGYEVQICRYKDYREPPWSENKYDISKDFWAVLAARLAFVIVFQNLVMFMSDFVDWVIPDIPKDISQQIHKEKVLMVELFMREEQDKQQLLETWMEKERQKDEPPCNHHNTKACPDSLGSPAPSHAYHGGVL
Nature of the test: Inhibition of human ANO1 channel expressed in HEK293 cells incubated for 10 mins by FLIPR assay. The format is cell-based. In short, it runs like this:
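HEK293 cells expressing human ANO1, 50,000 cells/well, plated overnight. Loaded with FLIPR Red membrane-potential dye in HEPES-buffered saline (pH 7.4) for 40-60 min at room temperature. Compound added for 10 min at room temperature, final DMSO 0.5%.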

Test [4] deals with U-251. The test is described as follows: Inhibition of colony formation in human U251 cells at 10 uM incubated for 14 days by crystal violet dye based assay. The test is classed as functional. To be noted: U-251, 336 h, time 14 day. In short, it runs like this: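 Colonies stained 24 h with crystal violet in methanol/formaldehyde/PBS, washed, extracted with 10% acetic acid and read at A570 nm. Compared against DMSO control.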

Test [5] deals with U-251. The test is described as follows: Inhibition of cell invasion in human U251 cells at 10 uM incubated for 48 hrs by Boyden chamber method. The test is classed as functional. Summed up: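 Boyden chamber invasion: U251 cells serum-starved 24 h, then 2.5×10^5 cells seeded in 8-μm ECMatrix-coated transwells. Treated with compound at 1 or 10 μM for 48 h at 37 °C. Invasion ratio from relative fluorescence.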

Test [6] deals with U-251. Nature of the test: Inhibition of colony formation in human U251 cells incubated for 14 days by crystal violet dye based assay. The format is functional, cell-based. Conditions: dose 1-10 µM, time 14.0 day. In short, it runs like this: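 U251 cells, 1.0×10^3 per well, treated with compound (1, 3 or 10 μM) for 2 weeks at 37 °C, 5% CO2. Colonies stained 24 h with crystal violet in methanol/formaldehyde/PBS, washed, extracted with 10% acetic acid and read at A570 nm. Compared against DMSO control.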

Test [7] concerns U-251. Nature of the test: Inhibition of cell migration in human U251 cells at 10 uM incubated for 18 hrs by wound healing assay. The test is classed as functional. In short, it runs like this: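 U251 monolayer, 2.0×10^5 cells/well, plated overnight, then scratched and washed with PBS. Wound area imaged before and after incubation; migration ratio taken from migrated area. One-way ANOVA.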

pIC50: −log10 of the molar value. Activity calls are given as the source filed them. The calls are words filed in the database; no cut-off is given here.

As for `CC(C)(C)C(=O)Nc1sc2c(c1C(N)=O)CCC(C(C)(C)C)C2` (stereo not drawn), in the test on U-251 [1], the inhibition at 100 µM amounted to 95.7%. The GI50 amounted to 12.6 µM with U-251 [2] and 22.2 µM in the test with U138-MG. Further, the inhibition result with U-251 [3] was “Active”. In addition, the negative-log IC50 (pIC50) against Anoctamin-1 is 5.51. Further, the inhibition at 10 µM in the test on U-251 [4] was determined as 96.6%; in the test with U-251 [5] it was 90%; with U-251 [7], 90%. In addition, the inhibition entry in the test on U-251 [6] was “Dose-dependent effect”.
Consider `NC(=O)c1c(NC(=S)NC(=O)c2ccc(Cl)cc2)sc2c1CCC2`, for which the inhibition at 100 µM with U-251 [1] was determined as 88%. Besides, the 50% growth inhibitory concentration (GI50) was 12 µM in the test with U-251 [2] and 13.2 µM in the test on U138-MG. The inhibition result with U-251 [3], in the test with U-251 [5] and in the test with U-251 [7] was “Active” each time. Besides, the negative-log IC50 (pIC50) against Anoctamin-1 was 5.63. Moreover, the inhibition at 10 µM with U-251 [4] was 96.4%. In addition, the inhibition result in the test on U-251 [6] was “Dose-dependent effect”.

Source of the values: ChEMBL document CHEMBL4706565, “Anti-glioma effects of 2-aminothiophene-3-carboxamide derivatives, ANO1 channel blockers” (Eur J Med Chem, 2020).
